JNK3 inh = JNK3 kinase activity inhibitors, primary screen, biochemical, human, purified enzyme. Mitogen-activated protein kinase 10 (Homo sapiens), P53779. inhibition, % at 8 µM. 60,000 compounds, 0.61% hits. HTS; in the data active = inhibition above about 17%
M1 ag = M1 muscarinic receptor agonists, primary screen, CHO-M1 cells, Fluo-4 calcium, agonist mode. 64,000 compounds, 3% hits. B-score at 10 µM. Fluo-4 calcium fluorescence; stronger effect = higher value. AID 626, 2007;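 active = fluorescence rise, raw or as B-score row- and column-corrected plate score, outside the 99.7% band of its plate's samples, either direction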
S1P3 agonist = human S1P3 receptor agonists, primary screen, cell-based, primary and confirmation, NFAT-BLA reporter; Sphingosine 1-phosphate receptor 3 (Homo sapiens), Q99500; 60,000 compounds, 0.1% hits; S1P3 NFAT-BLA reporter cells, agonism, FRET ratio; relative to 1 µM S1P, basal subtracted; activation, % at 4.5 µM; AID 373, 2006;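 active = activation above the screen-wide mean plus 3 SD, cut at about 4.5% in these data, passing the limit was not always enough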
Target sequence (Q99500 whole entry, looked up): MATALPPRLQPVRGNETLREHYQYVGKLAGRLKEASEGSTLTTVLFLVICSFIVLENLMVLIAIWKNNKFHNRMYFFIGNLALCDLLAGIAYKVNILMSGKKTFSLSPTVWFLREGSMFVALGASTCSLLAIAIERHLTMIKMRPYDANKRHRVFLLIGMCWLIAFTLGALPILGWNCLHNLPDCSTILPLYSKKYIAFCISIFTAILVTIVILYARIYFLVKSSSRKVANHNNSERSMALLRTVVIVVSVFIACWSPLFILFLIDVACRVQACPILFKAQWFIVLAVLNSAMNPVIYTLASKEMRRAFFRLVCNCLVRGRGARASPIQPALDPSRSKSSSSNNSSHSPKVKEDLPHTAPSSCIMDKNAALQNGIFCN
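material = human S1P3 NFAT-BLA reporter CHO cells | schedule = 4 h compound at 37 °C, 2 h substrate at RT | measured by = fluorescent BLA substrate, ex 405 nm, em 460/535 nm ratio | controls = 1 µM S1P reference | replication = primary once, confirmation triplicate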
S1P1 ag-PAM = S1P1 agonists and agonism potentiators, primary screen, cell-based, primary and confirmation screens, CRE-bla reporter; 56,000 compounds, 0.57% hits; Sphingosine 1-phosphate receptor 1 (Homo sapiens), P21453; AID 449, 2006; activation, % at 9.5 µM; S1P1 CRE-bla cells, forskolin, beta-lactamase FRET, potentiator mode; S1P1 agonist co-added at EC20, 2 nM; 100% = saturating reference agonist, 0% = basal;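 active = activation above a cutoff set at the mean activation of all tested compounds plus 3 SD, cut at about 54% in these data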;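 note: forskolin at 4 µM as EC80 and the EC20 agonist is SEW2871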
Jurkat viability = cytotoxicity toward Jurkat T cells, primary screen, cytotoxicity control, cell-based, Jurkat E6.1, 60K MLSMR library | Jurkat E6.1 viability, ATP luminescence, 48 h | inhibition, % at 4 µM | 56,000 compounds, 1.2% hits | AID 463, 2006;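 active = inhibition above the mean inhibition of all tested compounds plus 3 SD, cut at about 28% in these data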
M1 antag = antagonists of rat M1 muscarinic receptor | Muscarinic acetylcholine receptor M1 (Rattus norvegicus), P08482 | CHO-M1 cells, Fluo-4 calcium, ACh EC80 antagonist mode; stronger effect = lower value | B-score at 10 µM | 64,000 compounds, 3.4% hits;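 active = calcium fluorescence response, raw or row-and-column corrected B-score, differing from the plate sample mean either way at a set confidence level, mostly lower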
M1 ag confirm = rat M1 muscarinic receptor agonists, confirmation, CHO-M1 cells, Fluo-4 calcium, duplicate retest; shares compounds with M1 ag; Fluo-4 calcium fluorescence, agonist mode; actives lie on both sides; fluorescence change (max-min) at 10 µM; 1,700 compounds, 19% hits; AID 1488, 2009;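 active = fluorescence change differs from the solvent-only DMSO control mean at a set confidence level in both duplicate runs; inconclusive = differs from solvent-only control mean in just one of two runs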;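 note: an EC20 dose of acetylcholine follows compound addition during the same imaging run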
M4 agonist ctr = agonist activity at rat M4 receptor, confirmation, counter-screen for M1 allosteric modulator project, cell-based, agonist mode; shares compounds with M1 ag; CHO M4/Gqi5 cells, Fluo-4 calcium fluorescence; actives lie on both sides; fluorescence change (max-min) at 10 µM; 1,700 compounds, 9% hits; AID 1741, 2009;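 active = fluorescence change differing from the plate's solvent-only control wells at 99.7% confidence in both duplicates, whether higher or lower; inconclusive = differs from solvent controls in only one of two duplicates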
Hits are given with their value; 0 = inactive; ? = inconclusive; - = no result shown. Most compounds without a hit are left out; they make up all but 7.4% or so of the library.

SMILES	JNK3 inh	M1 ag	S1P3 agonist	S1P1 ag-PAM	Jurkat viability	M1 antag	M1 ag confirm	M4 agonist ctr
CCN1CCN(Cc2ccc(OC)c(OCc3ccccc3)c2)CC1	0	0	0	0	0	0	-	-
CCOC(=O)C1CCCN(C(=O)c2ccc3c(c2)OCO3)C1 (stereo not drawn)	0	0	0	0	0	0	-	-
Cc1ccc2c(c1)nnn2C1CCN(S(=O)(=O)c2cccc(S(=O)(=O)N(C)C)c2)CC1	0	4.9	0	0	0	0	?	0
CCn1c(SCC(=O)Nc2nc3ccccc3s2)nc2c(c1=O)SC(C)C2 (stereo not drawn)	0	2.3	0	0	0	0	?	0
COc1ccc(C(=O)N2CCN(c3ccc(C)c(C)c3)CC2)cc1OC	0	-2.49	0	0	0	0	?	-82.5
O=C(CSc1nc2ccccc2c(=O)n1CC1CCCO1)NCC1CCCO1 (stereo not drawn)	0	0	0	0	0	0	-	-
C=C(C)CSc1nnc2n(C)c(=O)c3c4c(sc3n12)CCC4	0	3.48	0	0	-	0	0	?
CCOC(=O)N1CCN(C(=O)C2CCN(C(=O)c3cc4sccc4n3CC)CC2)CC1	0	3.84	0	0	0	0	0	0
Cc1onc(-c2ccccc2)c1C(=O)N1CC(C)OC(C)C1 (stereo not drawn)	0	0	0	0	0	0	-	-
Cc1cc(OCCN2CCCCC2)nc2ccccc12	0	0	0	0	-	0	-	-
Cn1c(=O)c2cc(S(=O)(=O)NC(C(=O)NCc3cccnc3)c3ccccc3)ccc2n(C)c1=O (stereo not drawn)	0	0	0	0	0	0	-	-
COc1cc(NC(=O)c2cc3c(C)nc4ccccc4c3o2)cc(OC)c1OC	0	3.51	0	0	0	0	0	0
O=C(c1cc2nc(-c3ccccc3)cc(C(F)(F)F)n2n1)N1CCCC1	-	0	-	-	-	0	-	-
CC(C)(C)NC(=O)C(c1ccccc1F)N(Cc1ccco1)C(=O)c1csnn1 (stereo not drawn)	0	0	0	0	0	0	-	-
COC(=O)c1cc(=O)n(Cc2ccco2)c(=Nc2ccc(F)c(Cl)c2)s1	0	7.1	0	0	0	0	0	0
CCOC(=O)C1C(=O)CC(C)(O)C(C(=O)OCC)C1/C=C/c1ccccc1 (stereo not drawn)	0	2.86	0	0	0	0	0	0
C=CCn1c(NC(=O)c2ccccc2Cl)c(C#N)c2nc3ccccc3nc21	0	6.8	0	0	0	0	0	0
O=C(OCc1nc2ccccc2s1)C1CCN(C2=NS(=O)(=O)c3ccccc32)CC1	0	4.57	0	0	0	0	?	0
O=C(NCC(c1ccc(F)cc1)N1CCOCC1)c1ccc(Br)o1 (stereo not drawn)	-	0	-	-	-	0	-	-
CC1CCc2cccc3c2N1c1cc(C#N)c(C#N)cc1O3 (stereo not drawn)	0	11.4	0	0	0	0	?	0
Cc1cccc(C)c1NC(=O)CSc1nnc([C@H](C)NC(=O)OC(C)(C)C)o1	0	0	0	0	0	0	-	-
CCN1CCN(c2nc3c(C)cccn3c(=O)c2/C=C(\C#N)S(=O)(=O)c2ccccc2)CC1	0	8.9	0	0	-	0	0	0
COc1cccc(C2=CC(c3ccccc3)n3ncnc3N2)c1 (stereo not drawn)	0	33	0	0	-	0	159	148
CN(C)c1ccc(C=Nc2ccc(N(C)C)cc2)cc1	-	0	-	-	-	0	-	-
COc1ccc(C(=O)Nc2ccncc2)cc1OC	0	0	0	0	0	0	-	-
SMILES	JNK3 inh	M1 ag	S1P3 agonist	S1P1 ag-PAM	Jurkat viability	M1 antag	M1 ag confirm	M4 agonist ctr
CC(=O)N1CC=C2C(C#N)=C(N)C(C#N)(C#N)[C@H](c3ccoc3)[C@H]2C1	0	0	0	0	-	0	-	-
CCCCn1c(NC(C)=O)c(C#N)c2nc3ccccc3nc21	0	5.5	0	0	0	0	0	0
CCOC(=O)c1ccc(S(=O)(=O)Nc2ccccc2-c2nnn(CC)n2)cc1	0	3.8	0	0	0	-3	?	?
c1ccn2c(CNc3ncnc4sccc34)nnc2c1	0	0	0	0	0	0	-	-
CCCCn1c(SCC(=O)Nc2nnc(C)s2)nnc1-c1ccoc1C	0	3.24	0	0	0	0	?	0
Cc1ccc(C2C(C#N)=C(N)SC(N)=C2C#N)c(C)c1	0	10.9	0	0	0	0	0	0
Cc1ccc(-c2nc(C(=O)NC3CCCCCC3)no2)cc1	0	0	0	0	0	0	-	-
CCOc1ccccc1C(=O)NCCCN1CCN(CCCNC(=O)c2ccccc2OCC)CC1	0	0	0	0	0	0	-	-
O=C1N2CCSC2=NC1(NS(=O)(=O)c1ccccc1)C(F)(F)F (stereo not drawn)	0	0	0	0	0	0	-	-
COc1ccc(CNC(=O)c2cc3c(C)nc4ccccc4c3o2)c(OC)c1	0	4.86	0	94.0	60.2	0	0	0
O=C(c1cc(-c2ccccc2O)on1)N1CCc2ccccc2C1	0	0	0	0	0	0	-	-
N#Cc1nc(COc2ccc(F)cc2)oc1N1CCC(Cc2ccccc2)CC1	0	9.3	0	0	0	0	0	0
CCCCC(=O)Nc1ccc2oc(-c3cccnc3)nc2c1	0	0	0	0	0	0	-	-
N#C/C(C(=O)NCc1ccco1)=C1/SC(Cc2ccc(F)cc2)C(=O)N1c1ccccc1 (stereo not drawn)	0	2.4	0	0	-	0	0	?
CCC(NC(=O)Nc1nccs1)(C(F)(F)F)C(F)(F)F	0	0	0	0	-	0	-	-
O=C(O)CSc1ccccn1	0	0	0	0	0	0	-	-
COc1cccc(C2=CC(c3ccc(N(C)C)cc3)n3ncnc3N2)c1 (stereo not drawn)	0	2.2	0	0	0	0	0	0
Cc1oc2c(c1C(=O)NCc1cc(C(=O)O)co1)CCCC2	0	0	0	0	0	0	-	-
N#Cc1nc(COc2ccccc2)oc1N1CCN(c2cccc(Cl)c2)CC1	0	4.1	0	-	0	0	122	?
CCOC(=O)c1c(C)[nH]c(C(=O)CN2C(=O)NC(CC)(c3ccccc3)C2=O)c1C (stereo not drawn)	0	4.67	0	0	0	0	0	0
Cc1onc(-c2ccccc2Cl)c1C(=O)Nc1ccc(-n2nncc2C(C)(C)C)cc1	-	0	-	-	-	0	-	-
CCOC(=O)CCC(NC(=O)c1ccc(NCN2C(=O)CCC2=O)cc1)C(=O)OCC (stereo not drawn)	0	0	0	0	0	0	-	-
O=C1C2CC=C(Cl)CC2C(=O)N1CC1Cc2ccccc2CO1 (stereo not drawn)	0	2.23	0	0	0	0	0	0
